Assay outcomes from PubChem.
NPY-Y1 PAM-ag: potentiators or agonists of human neuropeptide Y receptor Y1; P25929; NPY-Y1 expressing cells, potentiator/agonist activation; activation, % at 3.6 µM; 220,000 tested, 0.37% active; AID 1304; in the data active = activation above about 33%, passing the limit was not always enough;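 note: cells stimulated with NPY at EC10 then isoproterenol at EC100; 0% = low agonist plus stimulus and 100% = saturating agonist plus stimulus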
S1P4 ag: activates the human S1P4 receptor; O95977; S1P4-expressing cell line, agonist reporter assay; activation, % at 4.98 µM; 220,000 tested, 0.35% active; AID 1509; in the data active = activation above about 11%;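 note: 0% = DMSO vehicle and 100% = reference agonist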
S1P4 antag: blocks the human S1P4 receptor; O95977; S1P4-expressing cells, antagonist mode, reporter read-out; inhibition, % at 4.98 µM; 220,000 tested, 0.26% active; in the data active = inhibition above about 29%;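 note: 0% = wells stimulated with agonist and 100% = vehicle wells without agonist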
NPY-Y2 antag: NPY-Y2 (human) receptor antagonism; P49146; NPY-Y2 expressing cells, antagonist mode; inhibition, % at 2.7 µM; 140,000 tested, 0.99% active; AID 793;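 note: 0% = vehicle with agonist challenge and 100% = reference antagonist with challenge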
NPY-Y1 antag: blocks the human neuropeptide Y Y1 receptor. inhibition, % at 3.6 µM. P25929. 200,000 tested, 1% active. AID 1040. HEK293-CNG Y1 cells, membrane potential fluorescence; NPY at EC95, then isoproterenol;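 active = inhibition above the campaign mean inhibition of all tested compounds plus 3 SD, cut at about 20% in these data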;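 note: 0% = DMSO wells given NPY plus isoproterenol and 100% = isoproterenol alone without NPY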
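Test system: HEK293 cells co-expressing NPY Y1 receptor and cyclic-nucleotide gated channel; Also added: NPY (25 nM), isoproterenol (1 µM), Ro 20-1724 (25 µM); Compound dosing: one concentration, 3.6 µM, in 0.4% DMSO; Timing: dye 3 h, compound 60 min room temperature, stimulation 45 min; Technique: Membrane-potential fluorescent dye readout.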
NPY-Y2 PAM-ag: potentiators or agonists of human neuropeptide Y receptor Y2. P49146. cells expressing NPY-Y2, potentiator/agonist read-out. activation, % at 3.6 µM. 220,000 tested, 0.45% active; in the data active = activation above about 27%;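 note: cells stimulated with NPY near EC25 plus isoproterenol at EC100; 0% = vehicle plus submaximal agonist and 100% = vehicle plus saturating agonist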
NPY1 antag conf: human NPY-Y1 antagonism, confirmation. shares compounds with NPY-Y1 antag. HEK293-CNG NPY-Y1, membrane potential fluorescence, cAMP; NPY challenge against isoproterenol-raised cAMP. inhibition, % at 3.6 µM. 1,200 tested, 21% active. AID 1254; in the data active = inhibition above about 20%;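 note: 0% = vehicle with agonist plus stimulus and 100% = stimulus alone without agonist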
NPY-Y2 antag ct: counter-screen for NPY-Y1 antagonists: human NPY-Y2 antagonism; shares compounds with NPY-Y1 antag; HEK293 NPY-Y2 CNG membrane potential fluorescence; cells given NPY, then isoproterenol; inhibition, % at 3.6 µM; 1,200 tested, 28% active; AID 1255;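 note: 0% = DMSO with agonist challenge and 100% = reference antagonist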
NPY-Y2 confirm: human NPY-Y2 potentiation or agonism, confirmation. shares compounds with NPY-Y2 PAM-ag. cell-based NPY-Y2 potentiator/agonist assay. activation, % at 3.6 µM. 450 tested, 20% active; in the data active = activation above about 33%
NPY-Y1 counter: potentiates or activates NPY-Y1, counter-screen for NPY-Y2 hits | shares compounds with NPY-Y2 PAM-ag | Y1 HEK293-CNG cells, membrane potential fluorescence | activation, % at 3.6 µM | 450 tested, 20% active; in the data active = activation above about 45%;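 note: cells stimulated with submaximal NPY then isoproterenol with phosphodiesterase inhibitor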
NPY-Y1 ag 2: activates human NPY-Y1, counter-screen for NPY-Y2 potentiators. shares compounds with NPY-Y2 PAM-ag. HEK293 Y1-CNGC, membrane potential fluorescence, agonism. activation, % at 3.6 µM. 450 tested, 37% active;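 active = activation above the mean of DMSO-only control wells plus 3 SD, cut at about 18% in these data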;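 note: cells stimulated with 1 µM isoproterenol plus the PDE inhibitor Ro 20-1724; 0% = isoproterenol with DMSO and no NPY and 100% = 40 nM NPY; Y1 agonists lower the membrane potential dye signal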
CNGC inhibitor: blocks CNG channel activity, counter-screen for NPY-Y2 potentiators. shares compounds with NPY-Y2 PAM-ag. HEK293-CNG parental, isoproterenol cAMP, membrane potential fluorescence. inhibition, % at 3.6 µM. 450 tested, 32% active. AID 1703;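 active = inhibition above the control-well mean plus 3 SD of those wells, cut at about 22% in these data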;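 note: 0% = DMSO with isoproterenol and 100% = DMSO without isoproterenol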
NPY-Y2 ag 2: counter-screen for NPY-Y2 potentiators: agonists of human NPY-Y2 | shares compounds with NPY-Y2 PAM-ag | HEK293 Y2/CNGC cells, membrane potential fluorescence, agonist mode | activation, % at 3.6 µM | 450 tested, 56% active | AID 1710;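 active = activation above the mean of solvent-only control wells plus 3 SD, cut at about 10% in these data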;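 note: cells stimulated by isoproterenol with no NPY added so direct agonism is tested; 0% = DMSO with isoproterenol alone and 100% = NPY at EC100 plus isoproterenol; agonism lowers probe fluorescence through less cAMP and CNG channel opening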
S1P4 agonist cf: confirmation of human S1P4 receptor agonists. shares compounds with S1P4 ag. S1P4 agonist cell-based reporter assay. activation, % at 4.98 µM. 740 tested, 7% active; in the data active = activation above about 12%;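 note: 0% = vehicle and 100% = full reference agonist response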
S1P1 agonist: counter-screen for S1P4 agonists: agonists of human S1P1. shares compounds with S1P4 ag. S1P1 agonist cell-based assay, activation. activation, % at 4.98 µM. 740 tested, 4% active. AID 1563; in the data active = activation above about 21%;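 note: 0% = vehicle wells and 100% = reference agonist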
Target sequence (P21453 whole entry, looked up): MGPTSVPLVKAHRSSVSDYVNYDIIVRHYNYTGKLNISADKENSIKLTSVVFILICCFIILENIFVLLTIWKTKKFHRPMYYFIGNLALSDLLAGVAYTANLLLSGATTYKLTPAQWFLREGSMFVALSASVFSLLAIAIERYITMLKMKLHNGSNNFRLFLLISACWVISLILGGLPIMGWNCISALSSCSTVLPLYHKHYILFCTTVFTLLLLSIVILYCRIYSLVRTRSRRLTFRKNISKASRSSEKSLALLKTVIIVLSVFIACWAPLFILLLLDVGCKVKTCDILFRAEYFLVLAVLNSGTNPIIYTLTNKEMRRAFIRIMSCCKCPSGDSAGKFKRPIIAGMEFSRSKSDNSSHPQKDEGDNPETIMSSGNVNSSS
S1P4 antag cf: human S1P4 antagonism, confirmation; shares compounds with S1P4 antag; S1P4-expressing cell line, antagonist mode, reporter read-out; inhibition, % at 4.98 µM; 520 tested, 71% active; in the data active = inhibition above about 30%
S1P1 antag: blocks human S1P1, counter-screen for S1P4 antagonists | cell-based S1P1 antagonist counterscreen, inhibition | inhibition, % at 4.98 µM | shares compounds with S1P4 antag | 520 tested, 37% active | AID 1564; in the data active = inhibition above about 40%;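 note: receptor stimulated with S1P near its EC80; 0% = agonist stimulated wells and 100% = vehicle only wells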
* = called active by the depositor; . = no result shown. This is a sample that favours compounds with a hit; in the whole collection about 2.4% have one here. Cut-off read from the data, not from the text of the source, unless noted: active = inhibition above about 17%; inactive = the rest.

SMILES	NPY-Y1 PAM-ag	S1P4 ag	S1P4 antag	NPY-Y2 antag	NPY-Y1 antag	NPY-Y2 PAM-ag	NPY1 antag conf	NPY-Y2 antag ct	S1P4 agonist cf	S1P1 agonist	others
OC(COc1ccc(CNCCc2ccc(C(F)(F)F)cc2)cc1)CN1CCCCC1 (configuration not stated)	-16.5	-2.0	30.4*	.	24.8*	-17.2	16.4	18.0*	.	.	S1P4 antag cf=41.1*;S1P1 antag=28.4
COc1ccc(N2C(=O)CC(N3CCC(O)(c4ccc(Cl)cc4)CC3)C2=O)cc1 (configuration not stated)	8.5	0.3	-18.7	0.7	-0.4	3.8	.	.	.	.
CCC(C)(C)n1nnnc1C(c1cccnc1)N1CCN(c2cccc(C(F)(F)F)c2)CC1 (configuration not stated)	2.2	15.1*	-7.3	16.6	25.4*	-7.4	14.3	8.1	0.0	-8.8
COc1ccccc1/C=C(/CC(=O)NCc1ccccc1)c1nc2ccccc2s1	-18.4	-0.1	6.7	4.8	6.7	4.1	.	.	.	.
O=C(c1ccc(F)cc1)C1CCN(CCn2c(=S)[nH]c3ccccc3c2=O)CC1	-37.1	-0.7	4.9	.	11.1	-50.5	.	.	.	.
N=c1n(CCN2CCCC2)c2ccccc2n1CC(O)c1ccc(Cl)c(Cl)c1 (configuration not stated)	-32.7	55.0*	38.1*	.	43.0*	-28.0	16.5	29.2*	-3.4	-14.1	S1P4 antag cf=71.2*;S1P1 antag=59.8*
COc1ccc(CN(C)C(=O)c2cnc(OC)cc2C(F)(F)F)c(OC)c1	1.7	0.8	8.8	.	.	-10.3	.	.	.	.
Cc1ccc(-n2ncc3c(SCc4cccnc4)ncnc32)c(C)c1	-8.6	0.1	-5.7	.	25.1*	32.8*	13.0	6.4	.	.	NPY-Y2 confirm=-17.0;NPY-Y1 counter=-60.1;NPY-Y1 ag 2=-50.3;CNGC inhibitor=-26.9;NPY-Y2 ag 2=-23.2
CC1CCN(CC(CS(=O)(=O)c2ccc([N+](=O)[O-])cc2)N2CCC(C)CC2)CC1 (configuration not stated)	-0.9	-1.6	-1.0	.	.	-32.9	.	.	.	.
O=C(Nc1ccccc1)C1=C[C@H](c2csc3ccccc23)C[C@H](OCc2ccc(CO)cc2)O1	-2.6	16.4*	-18.8	.	25.5*	-14.5	8.7	8.4	-0.6	-0.1
O=[N+]([O-])c1ccc(S(=O)(=O)Nc2nc3ccccc3nc2Nc2ccccc2)cc1	26.1	1.8	-29.1	.	-2.8	0.9	.	.	.	.
COc1ccc(N=c2oc3cc(O)ccc3cc2C(=O)NCC2CCCO2)cc1 (configuration not stated)	-17.4	12.0*	-19.8	16.7	33.2*	-8.9	11.1	5.8	1.5	-2.5
